The source made the active and inactive calls. No cut-off for these calls is given here.
Legend:
Type in all cases: functional, cell-based
SW872 [1] = assay: Cytotoxicity against human SW872 cells after 72 hrs by [3H]thymidine incorporation assay
Procedure, shortened: (§1)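 Adherent tumour cells at 1 × 10^6 cells/mL (100 µL per well) overlaid with an equal volume of medium carrying test substance across 0.25–4.00 µM. Medium-only controls. Incubated 24, 48 or 72 h at 37 °C, 5% CO2, then pulsed 24 h with 3H-thymidine and harvested onto glass filters for scintillation counting. Final DMSO 0.1%. Triplicate wells, three days (n = 9). IC50 read graphically from each experiment's dose curve.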

SW872 [2] = assay: Cytotoxicity against human SW872 cells after 24 hrs by [3H]thymidine incorporation assay
Procedure, shortened: (§2)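 Adherent tumor cells (100 µL at 1 × 10^6 cells/mL) were overlaid with 100 µL of medium containing compound in the 0.25–4.00 µM range (0.1% final DMSO). The medium control had no compound. Cells were incubated for 24, 48 or 72 h at 37 °C and 5% CO2, then pulsed 24 h with 3H-thymidine. They were harvested onto glass filters and counted by liquid scintillation. Three wells per point, on three separate days (n = 9). IC50 was taken graphically.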

A-431 [3] = assay: Cytotoxicity against human A431 cells after 72 hrs by [3H]thymidine incorporation assay; procedure, shortened: as §2
MCF7 [4] = assay: Cytotoxicity against human MCF7 cells after 72 hrs by [3H]thymidine incorporation assay; procedure, shortened: as §2
A-431 [5] = assay: Cytotoxicity against human A431 cells after 48 hrs by [3H]thymidine incorporation assay; procedure, shortened: as §2
HEp-2 [6] = assay: Cytotoxicity against human HEP2 cells after 48 hrs by [3H]thymidine incorporation assay; procedure, shortened: as §2
SW872 [7] = assay: Cytotoxicity against human SW872 cells after 48 hrs by [3H]thymidine incorporation assay; procedure, shortened: as §2
[8] = Cytotoxicity against human SK37 cells after 72 hrs by [3H]thymidine incorporation assay; procedure, shortened: as §2
[9] = Cytotoxicity against human SK MEL28 cells after 24 hrs by [3H]thymidine incorporation assay; conditions: SK-MEL-28; procedure, shortened: as §2
OVCAR-3 [10] = assay: Cytotoxicity against human OVCAR-3 cells after 72 hrs by [3H]thymidine incorporation assay; procedure, shortened: as §2
[11] = Cytotoxicity against human SK MEL28 cells after 72 hrs by [3H]thymidine incorporation assay; conditions: SK-MEL-28; procedure, shortened: as §2
OVCAR-3 [12] = assay: Cytotoxicity against human OVCAR-3 cells after 48 hrs by [3H]thymidine incorporation assay; procedure, shortened: as §2
MCF7 [13] = assay: Cytotoxicity against human MCF7 cells after 48 hrs by [3H]thymidine incorporation assay; procedure, shortened: as §2
[14] = Cytotoxicity against human SK37 cells after 48 hrs by [3H]thymidine incorporation assay; procedure, shortened: as §2
[15] = Cytotoxicity against human GTB cells after 5 hrs by MTT assay
Procedure, shortened: (§3)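 Leukemic cells at 0.5 × 10^6 cells/mL in RPMI were exposed to 0.01–2.00 µM compound (0.1% final DMSO) at 37 °C and 5% CO2. Viability was measured as MTT formazan, dissolved in DMSO and read at 550 and 630 nm. Three wells per point, on three separate days (n = 9). IC50 was taken graphically from per-experiment dose curves.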

[16] = Cytotoxicity against human SK MEL28 cells after 48 hrs by [3H]thymidine incorporation assay; conditions: SK-MEL-28; procedure, shortened: as §2
HEp-2 [17] = assay: Cytotoxicity against human HEP2 cells after 24 hrs by [3H]thymidine incorporation assay; procedure, shortened: as §2
HL-60 [18] = assay: Cytotoxicity against human HL-60 cells after 5 hrs by MTT assay; conditions: HL-60, 5 h; procedure, shortened: as §3
[19] = Cytotoxicity against human SK37 cells after 24 hrs by [3H]thymidine incorporation assay; procedure, shortened: as §2
ZR-75-1 [20] = assay: Cytotoxicity against human ZR-75-1 cells after 72 hrs by [3H]thymidine incorporation assay; procedure, shortened: as §1
A-431 [21] = assay: Cytotoxicity against human A431 cells after 24 hrs by [3H]thymidine incorporation assay; procedure, shortened: as §2
MCF7 [22] = assay: Cytotoxicity against human MCF7 cells after 24 hrs by [3H]thymidine incorporation assay; procedure, shortened: as §2
ZR-75-1 [23] = assay: Cytotoxicity against human ZR-75-1 cells after 24 hrs by [3H]thymidine incorporation assay; procedure, shortened: as §1
ZR-75-1 [24] = assay: Cytotoxicity against human ZR-75-1 cells after 48 hrs by [3H]thymidine incorporation assay; procedure, shortened: as §1
OVCAR-3 [25] = assay: Cytotoxicity against human OVCAR-3 cells after 24 hrs by [3H]thymidine incorporation assay; procedure, shortened: as §2
HEp-2 [26] = assay: Cytotoxicity against human HEP2 cells after 72 hrs by [3H]thymidine incorporation assay; procedure, shortened: as §2
ZR-75-1 [27] = assay: Cytotoxicity against human ZR-75-1 cells at 0.25 to 2.0 uM after 48 hrs by [3H]thymidine incorporation assay; procedure, shortened: as §1
HEp-2 [28] = assay: Cytotoxicity against human HEP2 cells at 0.25 to 2.0 uM after 48 hrs by [3H]thymidine incorporation assay; procedure, shortened: as §2
SK37 [29] = assay: Cytotoxicity against human SK37 cells at 0.25 to 2.0 uM after 48 hrs by [3H]thymidine incorporation assay; procedure, shortened: as §2
SW872 [30] = assay: Cytotoxicity against human SW872 cells at 0.25 to 2.0 uM after 72 hrs by [3H]thymidine incorporation assay; procedure, shortened: as §1
OVCAR-3 [31] = assay: Cytotoxicity against human OVCAR-3 cells at 0.25 to 2.0 uM after 24 hrs by [3H]thymidine incorporation assay; procedure, shortened: as §2
A-431 [32] = assay: Cytotoxicity against human A431 cells at 0.25 to 2.0 uM after 72 hrs by [3H]thymidine incorporation assay; procedure, shortened: as §2
A-431 [33] = assay: Cytotoxicity against human A431 cells at 0.25 to 2.0 uM after 48 hrs by [3H]thymidine incorporation assay; procedure, shortened: as §2
HL-60 [34] = assay: Cytotoxicity against human HL-60 cells at 0.01 to 2.0 uM after 5 hrs by MTT assay; procedure, shortened: as §3
HEp-2 [35] = assay: Cytotoxicity against human HEP2 cells at 0.25 to 2.0 uM after 72 hrs by [3H]thymidine incorporation assay; procedure, shortened: as §2
GTB = assay: Cytotoxicity against human GTB cells at 0.01 to 2.0 uM after 5 hrs by MTT assay; procedure, shortened: as §3
MCF7 [36] = assay: Cytotoxicity against human MCF7 cells at 0.25 to 2.0 uM after 48 hrs by [3H]thymidine incorporation assay; procedure, shortened: as §2
SK37 [37] = assay: Cytotoxicity against human SK37 cells at 0.25 to 2.0 uM after 24 hrs by [3H]thymidine incorporation assay; procedure, shortened: as §2
SK-MEL-28 [38] = assay: Cytotoxicity against human SK MEL28 cells at 0.25 to 2.0 uM after 48 hrs by [3H]thymidine incorporation assay; procedure, shortened: as §2
SW872 [39] = assay: Cytotoxicity against human SW872 cells at 0.25 to 2.0 uM after 48 hrs by [3H]thymidine incorporation assay; procedure, shortened: as §1
HEp-2 [40] = assay: Cytotoxicity against human HEP2 cells at 0.25 to 2.0 uM after 24 hrs by [3H]thymidine incorporation assay; procedure, shortened: as §2
OVCAR-3 [41] = assay: Cytotoxicity against human OVCAR-3 cells at 0.25 to 2.0 uM after 72 hrs by [3H]thymidine incorporation assay; procedure, shortened: as §2
ZR-75-1 [42] = assay: Cytotoxicity against human ZR-75-1 cells at 0.25 to 2.0 uM after 72 hrs by [3H]thymidine incorporation assay; procedure, shortened: as §1
SK-MEL-28 [43] = assay: Cytotoxicity against human SK MEL28 cells at 0.25 to 2.0 uM after 24 hrs by [3H]thymidine incorporation assay; procedure, shortened: as §2
SK37 [44] = assay: Cytotoxicity against human SK37 cells at 0.25 to 2.0 uM after 72 hrs by [3H]thymidine incorporation assay; procedure, shortened: as §2
A-431 [45] = assay: Cytotoxicity against human A431 cells at 0.25 to 2.0 uM after 24 hrs by [3H]thymidine incorporation assay; procedure, shortened: as §2
OVCAR-3 [46] = assay: Cytotoxicity against human OVCAR-3 cells at 0.25 to 2.0 uM after 48 hrs by [3H]thymidine incorporation assay; procedure, shortened: as §2
MCF7 [47] = assay: Cytotoxicity against human MCF7 cells at 0.25 to 2.0 uM after 24 hrs by [3H]thymidine incorporation assay; procedure, shortened: as §2
SK-MEL-28 [48] = assay: Cytotoxicity against human SK MEL28 cells at 0.25 to 2.0 uM after 72 hrs by [3H]thymidine incorporation assay; procedure, shortened: as §2
SW872 [49] = assay: Cytotoxicity against human SW872 cells at 0.25 to 2.0 uM after 24 hrs by [3H]thymidine incorporation assay; procedure, shortened: as §1
MCF7 [50] = assay: Cytotoxicity against human MCF7 cells at 0.25 to 2.0 uM after 72 hrs by [3H]thymidine incorporation assay; procedure, shortened: as §2
ZR-75-1 [51] = assay: Cytotoxicity against human ZR-75-1 cells at 0.25 to 2.0 uM after 24 hrs by [3H]thymidine incorporation assay; procedure, shortened: as §1

C=C1C(=O)O[C@]23C[C@H]1CCC(CO)=C2C(=O)C=C3C
IC50 (SW872 [1]): 2800 nM
IC50 (SW872 [2]): 3100 nM
IC50 (A-431 [3]): 900 nM
IC50 (MCF7 [4]): 1000 nM
IC50 (A-431 [5]): 1300 nM
IC50 (HEp-2 [6]): 1300 nM
IC50 (SW872 [7]): 2200 nM
IC50 [8]: 1800 nM
IC50 [9]: 2800 nM
IC50 (OVCAR-3 [10]): 1800 nM
IC50 [11]: 1200 nM
IC50 (OVCAR-3 [12]): 2100 nM
IC50 (MCF7 [13]): 700 nM
IC50 [14]: 2400 nM
IC50 [15]: 260 nM
IC50 [16]: 2600 nM
IC50 (HEp-2 [17]): 1500 nM
IC50 (HL-60 [18]): 260 nM
IC50 [19]: 3200 nM
IC50 (ZR-75-1 [20]): 1000 nM
IC50 (A-431 [21]): 1500 nM
IC50 (MCF7 [22]): 800 nM
IC50 (ZR-75-1 [23]): 600 nM
IC50 (ZR-75-1 [24]): 900 nM
IC50 (OVCAR-3 [25]): 1900 nM
IC50 (HEp-2 [26]): 1100 nM

C=C1C(=O)O[C@@H]2C[C@@H](C)[C@@H]3C=CC(=O)[C@@]3(C)[C@@H](O)[C@H]12 [HELENALIN]
IC50 (SW872 [1]): 1200 nM
IC50 (SW872 [2]): 1400 nM
IC50 (A-431 [3]): 800 nM
IC50 (MCF7 [4]): 700 nM
IC50 (A-431 [5]): 900 nM
IC50 (HEp-2 [6]): 900 nM
IC50 (SW872 [7]): 1200 nM
IC50 [8]: 700 nM
IC50 [9]: 1300 nM
IC50 (OVCAR-3 [10]): 1700 nM
IC50 [11]: 500 nM
IC50 (OVCAR-3 [12]): 1600 nM
IC50 (MCF7 [13]): 500 nM
IC50 [14]: 1200 nM
IC50 [15]: 270 nM
IC50 [16]: 900 nM
IC50 (HEp-2 [17]): 900 nM
IC50 (HL-60 [18]): 320 nM
IC50 [19]: 1300 nM
IC50 (ZR-75-1 [20]): 1100 nM
IC50 (A-431 [21]): 900 nM
IC50 (MCF7 [22]): 800 nM
IC50 (ZR-75-1 [23]): 700 nM
IC50 (ZR-75-1 [24]): 800 nM
IC50 (OVCAR-3 [25]): 1400 nM
IC50 (HEp-2 [26]): 800 nM

C=C1C(=O)O[C@]23C[C@H]1CCC(CO[C@H]1O[C@@H](CO)[C@H](O)[C@@H](O)[C@@H]1O)=C2C(=O)C=C3C
Activity (ZR-75-1 [27]): inactive
Activity (HEp-2 [28]): inactive
Activity (SK37 [29]): inactive
Activity (SW872 [30]): inactive
Activity (OVCAR-3 [31]): inactive
Activity (A-431 [32]): inactive
Activity (A-431 [33]): inactive
Activity (HL-60 [34]): inactive
Activity (HEp-2 [35]): inactive
Activity (GTB): inactive
Activity (MCF7 [36]): inactive
Activity (SK37 [37]): inactive
Activity (SK-MEL-28 [38]): inactive
Activity (SW872 [39]): inactive
Activity (HEp-2 [40]): inactive
Activity (OVCAR-3 [41]): inactive
Activity (ZR-75-1 [42]): inactive
Activity (SK-MEL-28 [43]): inactive
Activity (SK37 [44]): inactive
Activity (A-431 [45]): inactive
Activity (OVCAR-3 [46]): inactive
Activity (MCF7 [47]): inactive
Activity (SK-MEL-28 [48]): inactive
Activity (SW872 [49]): inactive
Activity (MCF7 [50]): inactive
Activity (ZR-75-1 [51]): inactive
